Hits are enriched below; roughly 3.7% of the tested compounds scored in any of these assays.
KCNQ1 pot: potentiates or activates the human KCNQ1 potassium channel; AID 2648; B-score at 10 µM; CHO-K1 KCNQ1, thallium flux FluxOR fluorescence; stronger effect = higher value; actives 0.35% (n = 310,000);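 active = fluorescence ratio B-score, a plate-corrected score, at least three library SD, with initial intensity B-score within 5 SD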
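Assay system: CHO-K1 cells stably expressing KCNQ1. Medium: assay buffer for compound exposure, DMSO matched across wells. Timing: 37 °C overnight plating, 90-min dark dye load, 20-min compound pretreatment. Signal: kinetic FluxOR fluorescence, 10 s baseline plus 110 s post-stimulus.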
KCNK9 inh: blocks the human KCNK9 two-pore domain potassium channel. Q9NPC2. HEK293 KCNK9, FluxOR thallium flux fluorescence; stronger effect = lower value. B-score at 10 µM. actives 1.2% (n = 310,000). AID 488922;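 active = ratio B-score over 3 SD below the library mean, with starting fluorescence within 5 SD of its mean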;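 note: negative B-score means less thallium flux so channel inhibition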
hERG protect: shields human hERG channel from block by proarrhythmic agents; actives 0.51% (n = 310,000); CHO-hERG, FluxOR thallium flux, dofetilide IC70 present; activation (rescue from dofetilide block), less the hit threshold, % at 10 µM; Q12809;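 active = activation above the mean of controls blocked by dofetilide plus 5 SD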;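 note: thallium influx through hERG after potassium depolarization seen as dye fluorescence rise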
KCNQ1 inh: inhibitors of human KCNQ1 potassium channel. P51787. CHO-K1 KCNQ1, FluxOR thallium flux fluorescence; stronger effect = higher value. B-score at 10 µM. actives 1.3% (n = 310,000). AID 2642;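 active = compounds whose thallium flux B-score, printed positive for inhibition, exceeds three library SD while starting fluorescence stays within three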;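 note: channel opened by potassium depolarization with thallium stimulus after 20 min compound exposure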
KCNK3 block: human KCNK3 channel inhibition, primary screen | O14649 | CHO-KCNK3 thallium flux, FluxOR fluorescence; stronger effect = lower value | B-score at 10 µM | actives 0.84% (n = 340,000) | AID 602410;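 active = B-score under library mean minus 4 SD, starting fluorescence ratio at most library mean plus 5 SD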;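 note: more negative B-score means stronger inhibition of thallium flux through KCNK3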
Kir21 inh: inhibitors of mouse Kir2.1 inward-rectifier potassium channel; B-score at 10 µM; AID 1672; actives 0.85% (n = 310,000); HEK293-Kir2.1, FluxOR thallium flux fluorescence; stronger effect = lower value;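 active = fluorescence ratio B-score at or below minus 3 SD of library scores, with starting-brightness B-score within 2 SD, cut at about -4.2 in these data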;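 note: channel flux triggered by added potassium and thallium sulfate stimulus; B-score of peak minus minimum fluorescence over baseline after thallium stimulus; more negative B-score means stronger Kir2.1 block with less thallium influx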
Target sequence (P35561 whole entry, looked up): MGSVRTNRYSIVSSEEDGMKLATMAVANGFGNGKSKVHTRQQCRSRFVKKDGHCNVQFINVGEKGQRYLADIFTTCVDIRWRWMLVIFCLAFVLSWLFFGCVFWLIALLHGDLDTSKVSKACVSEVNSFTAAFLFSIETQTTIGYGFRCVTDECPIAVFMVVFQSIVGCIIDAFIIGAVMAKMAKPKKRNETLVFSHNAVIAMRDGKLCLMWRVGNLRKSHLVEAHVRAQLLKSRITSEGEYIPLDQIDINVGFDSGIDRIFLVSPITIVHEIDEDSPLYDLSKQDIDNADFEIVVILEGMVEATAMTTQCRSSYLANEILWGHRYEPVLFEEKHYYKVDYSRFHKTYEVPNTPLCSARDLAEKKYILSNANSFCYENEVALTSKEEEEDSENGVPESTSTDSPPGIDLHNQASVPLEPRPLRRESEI
KCNK3 confirm: confirmation of human KCNK3 two-pore domain potassium channel inhibitors; shares compounds with KCNK3 block; CHO-KCNK3 thallium flux, FluxOR fluorescence; 0% buffer, 100% carvedilol maximal block; ratio percent of control, % at 10 µM; actives 99% (n = 2,400); AID 651638;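 active = ratio percent of control, averaged over triplicates, above buffer control mean plus 5 SD, cut at about 64% in these data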;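 note: ratio is the fluorescence rise from min to max over baseline after thallium stimulus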
KCNK3 noninduced: KCNK3 inhibitor counter-screen hit in non-induced cells. non-induced KCNK3 parental cells, FluxOR thallium flux; stronger effect = lower value. thallium flux ratio (lower = more inhibition) at 10 µM. AID 651747. actives 40% (n = 2,400). shares compounds with KCNK3 block;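 active = thallium flux ratio, averaged over three wells, more than 5 SD below the buffer control mean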;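 note: host cells are CHO cells without KCNK3 induction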
Large screens that a line does not name were inactive (follow-up assays come after a bar, where shown).

COc1ccccc1NC(=O)C(C)N(C)CC(=O)Nc1cccc2ccccc12 (stereo unspecified)	none (no result: KCNQ1 pot, KCNK9 inh, hERG protect, KCNQ1 inh, Kir21 inh)
COC(=O)[C@]1(C)N[C@H](CN(C)C(=O)Nc2ccc(C(F)(F)F)cc2)[C@@H]2C(=O)N(C)C(=O)[C@@H]21	none (no result: KCNQ1 pot, KCNK9 inh, hERG protect, KCNQ1 inh, Kir21 inh)
FC(F)(F)c1cnc(COc2ccc(Cl)cc2Cl)c(Cl)c1	KCNK3 block -9.7 | KCNK3 confirm 102 | KCNK3 noninduced inactive
Cc1cc(NC(=O)COC(=O)c2nccnc2N)n(-c2ccccc2)n1	none
CC(=O)Nc1cc(C(=O)NCCN2CCN(Cc3ccccc3)CC2)ccc1Sc1ccc(C)cc1	none
Cc1cc(C)c(S(=O)(=O)N2CCc3ccccc32)c(C)c1	KCNQ1 inh 6, KCNK3 block -13 | KCNK3 confirm 115 | KCNK3 noninduced 0.13
CCOC(=O)c1cc2c(=O)n3ccccc3nc2n(Cc2ccco2)c1=NC(=O)c1ccccc1OCC	KCNK3 block -8.8 | KCNK3 confirm 91 | KCNK3 noninduced inactive
CCOC(=O)c1c(NC(=O)Cn2c(C)nc3ccccc32)sc2c1CCC2	KCNK3 block -9.36 | KCNK3 confirm 102.0 | KCNK3 noninduced inactive
O=C(NNC(=O)c1cc(-c2ccccc2)nc2ccccc12)c1csc(N2CCOCC2)n1	none
O=C(CN1CCN(S(=O)(=O)N2CCOCC2)CC1)Nc1ccc(Cl)c(Cl)c1	none
Cc1cc(C)c(S(=O)(=O)c2ccccc2)c(N2CCOCC2)n1	none
COc1ccc(NC2=C(C(C)=O)C(c3ccc(OC)cc3)C(C(C)=O)C(C)(O)C2)cc1 (stereo unspecified)	KCNK3 block -9.1 | KCNK3 confirm 68 | KCNK3 noninduced inactive
CC1CCC(C(C)C)C(OC(=O)CSc2nnc(N)s2)C1 (stereo unspecified)	KCNK3 block -9.7, Kir21 inh -4.2 | KCNK3 confirm 110 | KCNK3 noninduced inactive
c1ccc(CCCCc2ccccn2)cc1	none (no result: KCNQ1 pot, KCNK9 inh, hERG protect, KCNQ1 inh, Kir21 inh)
O=C(CCC1N=C2c3ccccc3N=C(SCc3ccc(F)cc3)N2C1=O)NCc1ccco1 (stereo unspecified)	none
COc1cccc(/C=C2/Sc3ccc(C(=O)NCCN4CCCCCC4)cc3NC2=O)c1	KCNQ1 inh 7, KCNK3 block -10 | KCNK3 confirm 112 | KCNK3 noninduced inactive
COc1ccccc1NNC(=O)c1cccnc1Oc1ccccc1	none
COc1cc2nc(Nc3ccc(C)c(C)c3)nc(N)c2cc1OC	KCNK3 block -9.26, Kir21 inh -4.7 | KCNK3 confirm 114.3 | KCNK3 noninduced inactive
CC(C)(C)c1ccc(OCC(=O)N/N=C/C2CC=CCC2)cc1 (stereo unspecified)	KCNK9 inh -7.2, KCNK3 block -10 | KCNK3 confirm 96 | KCNK3 noninduced inactive
O=C(CCCc1ccccc1)NCCS(=O)(=O)N1CCN(c2ccccc2F)CC1	none
CCC(C(=O)NCC1CCCO1)N(C(=O)c1snc(C(N)=O)c1N)c1ccc(Cl)cc1 (stereo unspecified)	none
O=C(Nc1ccc(Nc2ccccc2)cc1)c1ccc(Cl)c([N+](=O)[O-])c1	KCNK3 block -11 | KCNK3 confirm 125 | KCNK3 noninduced 0.15
COc1cc(CC(NC(C)=O)C(=O)NC2CCN(c3c(Cc4ccccc4)c(C)nc4ncnn34)CC2)cc(OC)c1 (stereo unspecified)	none
O=[N+]([O-])c1cc2oc3c(c2c(C=NCc2ccccc2)c1O)CCCC3	none
O=C(Nc1cccc(NC(=O)c2ccccc2)n1)c1ccccc1	KCNK3 block -10.3 | KCNK3 confirm 97.0 | KCNK3 noninduced inactive
O=C(Nc1ccc2nc(-c3ccco3)[nH]c2c1)c1ccco1	KCNK3 block -8.9 | KCNK3 confirm 140 | KCNK3 noninduced inactive
Cn1c(Oc2ccc(F)cc2F)c(C=O)c2ccccc21	none
CCOC(=O)N1C(=O)NC(=O)C1c1ccc(OC)cc1 (stereo unspecified)	none (no result: KCNQ1 pot, KCNK9 inh, hERG protect, KCNQ1 inh, Kir21 inh)
CCOC(=O)c1c(-c2ccccc2)oc2ccc(OC)cc12	none
CN(C(=O)Nc1ccc(Cl)cc1Cl)[C@H]1c2cc(Br)ccc2OC[C@H]1CO	KCNK3 block -8.93 | KCNK3 confirm 99.7 | KCNK3 noninduced inactive
CCOC(=O)CNC(=S)N(Cc1ccco1)Cc1ccccc1Cl	KCNK3 block -10 | KCNK3 confirm 124 | KCNK3 noninduced inactive
O=C1CCC([N+](=O)[O-])C(c2ccc(C(F)(F)F)cc2)N1 (stereo unspecified)	none
CC(=O)OC(COc1cccc(C)c1)Cn1cnc2ccccc21 (stereo unspecified)	KCNK3 block -9.42 | KCNK3 confirm 126.0 | KCNK3 noninduced 0.159
CCOC(=O)N1CCN(C(=O)CSCC(=O)Nc2nc(-c3ccc(-c4ccccc4)cc3)cs2)CC1	KCNQ1 inh 6, KCNK3 block -10 | KCNK3 confirm 117 | KCNK3 noninduced 0.15
COc1ccc(C(=O)COc2ccccc2C(=O)Nc2ccccc2)cc1	KCNK3 block -9.8 | KCNK3 confirm 108 | KCNK3 noninduced 0.16
COc1ccc(OC)c(-c2nn(-c3ccccc3)cc2C(=O)N2CCc3ccccc3C2)c1	none (no result: KCNQ1 pot, KCNK9 inh, hERG protect, KCNQ1 inh, Kir21 inh)
CC(C)c1ccc(-c2noc(C3CCCN(C(=O)c4ccc(F)cc4F)C3)n2)cc1 (stereo unspecified)	KCNK3 block -9.76 | KCNK3 confirm 133.7 | KCNK3 noninduced 0.144
O=C(O)Cn1c(COc2ccc(Cl)cc2)nc2ccccc21	none
O=C(CCSc1ccccc1)Nc1nc2c(s1)COc1ccccc1-2	KCNK3 block -9.38 | KCNK3 confirm 104.7 | KCNK3 noninduced inactive
CC1CN(CCOCCOc2ccccc2-c2ccccc2)CC(C)O1 (stereo unspecified)	none
Cc1ccc(S(=O)(=O)N(CC(=O)NCCC2=CCCCC2)Cc2ccccc2F)cc1	KCNK3 block -9.41 | KCNK3 confirm 116.0 | KCNK3 noninduced inactive
CCN(Cc1ccccc1)C(=O)c1cc2c(=O)oc3ccc(C)cc3c2s1	KCNQ1 inh 6, KCNK3 block -8.89 | KCNK3 confirm 111.0 | KCNK3 noninduced 0.123
COc1cccc(Nc2nnc(SCc3cc([N+](=O)[O-])cc4c3OCOC4)s2)c1	none
N#C/C(=C\c1ccc(O)cc1)c1nc2ccccc2o1	KCNK3 block -11 | KCNK3 confirm 130 | KCNK3 noninduced 0.12
COc1ccccc1/C=C1\SC(=S)N(N2C(=O)CCCC2=O)C1=O	KCNK3 block -9.35 | KCNK3 confirm 105.3 | KCNK3 noninduced inactive
CCCCN(C)Cc1cc(=O)oc2ccc3ccccc3c12	KCNK3 block -9.3 | KCNK3 confirm 120 | KCNK3 noninduced 0.15
CCCNC(=O)c1c(O)c2cccc3c2n(c1=O)CCC3	none
Cc1ccccc1OCC(=O)NC(=S)Nc1ccc2c3c(cccc13)CC2	none
